Reference: ChEMBL document CHEMBL1144664, “Design, synthesis, and SAR of new pyrrole-oxindole progesterone receptor modulators leading to 5-(7-fluoro-3,3-dimethyl-2-oxo-2,3-dihydro-1H-indol-5-yl)-1-methyl-1H-pyrrole-2-carbonitrile (WAY-255348)” (J Med Chem, 2008)
pIC50: −log10 of the molar value. Calls of active or inactive are those of the source. No cut-off for these calls is given here.

Key:
[1] = target: T1, Mineralocorticoid receptor (Homo sapiens) (UniProt P08235); assay: Agonist activity at human MR ligand binding domain receptor expressed in african green monkey COS7 cells by Gal4 hybrid assay; format: cell-based; conditions: COS-7
T1 sequence (whole entry): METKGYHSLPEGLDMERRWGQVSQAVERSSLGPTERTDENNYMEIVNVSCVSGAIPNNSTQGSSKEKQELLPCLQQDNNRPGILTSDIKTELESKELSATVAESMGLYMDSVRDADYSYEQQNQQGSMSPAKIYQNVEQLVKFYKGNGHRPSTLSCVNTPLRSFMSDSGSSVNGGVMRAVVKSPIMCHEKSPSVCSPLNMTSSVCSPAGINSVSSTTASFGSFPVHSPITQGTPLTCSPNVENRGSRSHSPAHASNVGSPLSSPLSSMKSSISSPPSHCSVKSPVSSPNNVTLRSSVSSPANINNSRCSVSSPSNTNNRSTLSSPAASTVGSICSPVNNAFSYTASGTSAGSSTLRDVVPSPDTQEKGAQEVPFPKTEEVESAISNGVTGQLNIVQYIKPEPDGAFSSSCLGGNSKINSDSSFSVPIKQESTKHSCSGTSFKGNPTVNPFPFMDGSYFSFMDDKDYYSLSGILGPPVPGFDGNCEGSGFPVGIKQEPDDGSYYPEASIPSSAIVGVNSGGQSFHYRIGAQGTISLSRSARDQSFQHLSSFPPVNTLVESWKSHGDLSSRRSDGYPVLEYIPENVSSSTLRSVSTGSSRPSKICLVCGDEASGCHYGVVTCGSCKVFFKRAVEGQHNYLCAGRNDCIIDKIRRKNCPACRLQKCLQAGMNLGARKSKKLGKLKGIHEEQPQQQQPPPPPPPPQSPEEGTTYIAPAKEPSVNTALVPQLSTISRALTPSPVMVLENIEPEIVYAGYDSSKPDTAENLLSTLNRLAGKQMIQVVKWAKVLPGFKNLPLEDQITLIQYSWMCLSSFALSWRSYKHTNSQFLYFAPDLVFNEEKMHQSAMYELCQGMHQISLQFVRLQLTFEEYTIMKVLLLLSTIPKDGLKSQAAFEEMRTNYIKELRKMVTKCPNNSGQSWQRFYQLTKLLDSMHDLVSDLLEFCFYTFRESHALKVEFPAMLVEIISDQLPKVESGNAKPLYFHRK
Summary of the method: (§1)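 Gal4-steroid receptor LBD fusion plasmid plus GAL4_UAS (5 copies, E1b TATA)-luciferase reporter, 50 ng/well each, transfected 16 h into COS-7 cells grown in phenol red-free DMEM with 10% charcoal/dextran-treated FBS. Compound treatment 20 h, then luciferase read-out. Antagonist mode uses 3 nM aldosterone (hMR) or 5 nM 17β-estradiol (hER). Values are the average of at least duplicate determinations.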

Androgen receptor = target: T2, Androgen receptor (Homo sapiens, UniProt P10275)
T2 sequence (P10275 whole entry): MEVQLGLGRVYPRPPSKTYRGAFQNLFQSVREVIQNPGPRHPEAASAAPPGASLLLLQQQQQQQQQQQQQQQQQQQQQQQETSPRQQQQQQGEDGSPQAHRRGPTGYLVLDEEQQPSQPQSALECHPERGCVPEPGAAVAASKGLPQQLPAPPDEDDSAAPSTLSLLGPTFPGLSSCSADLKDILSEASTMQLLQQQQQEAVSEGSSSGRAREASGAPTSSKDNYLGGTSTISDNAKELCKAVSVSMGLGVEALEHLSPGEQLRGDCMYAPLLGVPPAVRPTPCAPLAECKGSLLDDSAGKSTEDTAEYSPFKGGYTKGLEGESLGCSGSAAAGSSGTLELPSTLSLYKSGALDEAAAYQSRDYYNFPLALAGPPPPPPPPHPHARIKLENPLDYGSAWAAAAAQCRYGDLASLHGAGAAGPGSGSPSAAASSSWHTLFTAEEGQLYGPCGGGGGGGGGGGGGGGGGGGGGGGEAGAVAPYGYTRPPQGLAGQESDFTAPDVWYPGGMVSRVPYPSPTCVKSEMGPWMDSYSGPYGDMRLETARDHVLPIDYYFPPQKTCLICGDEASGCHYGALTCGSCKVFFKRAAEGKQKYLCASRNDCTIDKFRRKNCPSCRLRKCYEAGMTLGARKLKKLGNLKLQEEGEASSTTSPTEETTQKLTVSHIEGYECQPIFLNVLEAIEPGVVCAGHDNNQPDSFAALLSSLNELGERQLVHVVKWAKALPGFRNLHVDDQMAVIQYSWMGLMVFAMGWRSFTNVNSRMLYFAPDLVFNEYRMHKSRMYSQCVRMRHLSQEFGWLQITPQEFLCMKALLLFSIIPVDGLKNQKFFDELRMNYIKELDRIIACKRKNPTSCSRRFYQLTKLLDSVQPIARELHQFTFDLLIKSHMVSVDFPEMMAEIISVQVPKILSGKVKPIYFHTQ

[2] = Half life in cynomolgus monkey at 1 mg/kg, iv; format: ADME, organism-based, Macaca fascicularis; design: dose 1 mg/kg, route intravenous; conditions: in vivo
[3] = AUC (0 to infinity) in Sprague-Dawley rat at 5 mg/kg, po; format: ADME, organism-based; design: time infinity, dose 5 mg/kg, route oral; conditions: plasma
Rhesus monkey [4] = assay: Effect on cell proliferation in rhesus monkey assessed basalis mitotic index; format: functional, Macaca mulatta
Summary of the method: (§2)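 Adult female rhesus macaques (n=3) with regular cycles dosed 10 mg/(kg·day) po in 2% Tween 80/0.5% methylcellulose with cherry flavoring for 28 days from cycle day 2. Serum estradiol and progesterone measured every 3 days. Necropsy on day 28. Uterine weights are of half the uterus; KI-67 and mitotic indices counted per 1000 cells. Values given as mean ± SE.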

Cynomolgus monkey = assay: Induction of early menses in cynomolgus monkey at 5 mg/kg, po; format: organism-based, Macaca fascicularis; design: dose 5 mg/kg, route oral; conditions: in vivo
[5] = Oral bioavailability in Sprague-Dawley rat at 5 mg/kg; format: ADME, organism-based; conditions: in vivo
Summary of the method: (§3)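 Female Sprague–Dawley rats dosed as 1-in-4 cassette or discrete studies. iv in DMSO/PEG200 20:80; po in aqueous 2% Tween 80/0.5% methyl cellulose. Parameters reported: C0, Cmax, t1/2, plasma clearance, Vss, AUC0-inf and %F.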

[6] = target: T3, Mineralocorticoid receptor (Homo sapiens, UniProt P08235); assay: Antagonist activity at human MR ligand binding domain expressed in african green monkey COS7 cells in presence of aldosterone by Gal4 hybrid assay; format: cell-based, COS-7; summary of the method: as §1
T3 sequence (P08235 whole entry): T1 sequence (whole entry)

Rhesus monkey [7] = assay: Effect on endometrium weight of rhesus monkey; format: functional, Macaca mulatta; summary of the method: as §2
[8] = Volume of distribution at steady state in Sprague-Dawley rat at 0.5 mg/kg, iv; format: ADME, organism-based; design: dose 0.5 mg/kg, route intravenous; conditions: in vivo, read-out: Vdss; summary of the method: as §3
[9] = Half life in cynomolgus monkey at 5 mg/kg, po; format: ADME, organism-based, Macaca fascicularis; design: dose 5 mg/kg, route oral; conditions: in vivo

In the case of `Cn1c(C#N)ccc1-c1cc(F)c2c(c1)C(C)(C)C(=O)N2`, the Activity [1] was “inactive”, the pIC50 (Androgen receptor) was 6.71 and the half-life [2] was 7.8 h. The AUC(0-inf) [3] was 7150 ng·h/mL, the Activity (Rhesus monkey [4]) was 0 and the Activity (Cynomolgus monkey) was 75%. For the same compound, the bioavailability [5] was 31%, the pIC50 [6] was 5.43 and the Activity (Rhesus monkey [7]) was 60 mg. The Vd [8] was 2.9 L/kg and the half-life [9] was 15.7 h.
